# Assays:
# [1] = target: Nucleoside diphosphate kinase B (Homo sapiens, UniProt P22392); test: Binding affinity to NM23-H2 in human SiHa cells assessed as decrease in NM23-H2 to c-myc G-quadruplex DNA interaction after 9 hrs by Chromatin immunoprecipitation assay; type: cell-based
# How it was run: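 SiHa cells treated 9 h; chromatin immunoprecipitated overnight at 4 °C with anti-NM23-H2 (3 μg), rabbit IgG control; c-MYC promoter fragment PCR-amplified, gel bands normalized to input, untreated set 100%; three repeats.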
# [2] = tested on: SiHa; test: Cell cycle arrest in human SiHa cells assessed as accumulation at G0/G1 phase at 2 uM after 48 hrs by propidium iodide staining based flow cytometry (reference value: 48 %); type: functional
# How it was run: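 SiHa cells plated 24 h, treated at 2 μM for 3–48 h; fixed in ice-cold 70% ethanol overnight, RNase A 20 μg/mL 37 °C 30 min, PI-stained, flow cytometry at 488 nm; phase percentages quantified; at least three experiments.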
# [3] = tested on: SiHa; test: Cell cycle arrest in human SiHa cells assessed as accumulation at S phase at 2 uM after 3 hrs by propidium iodide staining based flow cytometry (reference value: 13%); type: functional
# How it was run: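 SiHa cells (2.0 × 10^5 per well) plated 24 h, then exposed to 2 μM compound or left untreated for 3, 6, 9, 12, 24, 36 or 48 h. Cells washed in PBS, fixed overnight in ice-cold 70% ethanol, treated with 20 μg/mL RNase A for 30 min at 37 °C, stained with PI, and read by flow cytometry at 488 nm. Phase percentages compared with untreated control; at least three experiments.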
# [4] = tested on: Mus musculus; test: Toxicity in BALB/C nude mouse xenografted with human SiHa cells assessed as change in body weight at 2.5 to 5 mg/kg, ip administered daily after 3 weeks; type: organism-based; conditions: in vivo, 504 h
# How it was run: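 SiHa cells implanted in the right armpit of BALB/c nu/nu mice. At approximately 50 mm3, mice randomized (n = 8/group) to vehicle, compound 2.5 or 5.0 mg/kg, or doxorubicin 1.0 mg/kg, given ip daily for 3 weeks. Body weight and signs of pain, distress or discomfort monitored; tumors excised and weighed. Data given as mean ± SEM, t test against vehicle.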
# Nucleoside diphosphate kinase B, sequence (P22392 whole entry, the tested form may be a part): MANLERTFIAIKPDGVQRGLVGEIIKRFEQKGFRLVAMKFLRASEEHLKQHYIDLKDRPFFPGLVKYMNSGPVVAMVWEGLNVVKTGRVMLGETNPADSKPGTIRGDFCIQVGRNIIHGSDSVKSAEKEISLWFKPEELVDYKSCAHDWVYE
smiles,measurement,setting,value
CN(C)CCCNc1cc2nc3n(c(=O)c2cc1F)CC/C3=C\c1ccc(OCc2ccccc2)cc1O,Activity,[1],Dose-dependent effect
same,Activity,[2],0%
same,Activity,[3],11%
same,Activity,[4],Non-Toxic

# Source: ChEMBL document CHEMBL4017489, “Design, Synthesis, and Evaluation of New Selective NM23-H2 Binders as c-MYC Transcription Inhibitors via Disruption of the NM23-H2/G-Quadruplex Interaction” (J Med Chem, 2017)
